CHO parental Ca: ATP-evoked calcium signal inhibitors, parental CHO, primary screen, counter-screen for OX1R antagonist project, cell-based, fluorescence, Fluo-8 calcium dye | inhibition, % at 5.6 µM | parental CHO-K1, ATP-induced calcium, Fluo-8 fluorescence | AID 463079, 2010 | 330,000 tested, 0.63% active;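 active = inhibition above that plate's mean sample inhibition plus 3 SD, cut at about 26% in these data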;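 note: 0% = ATP-challenged DMSO wells and 100% = DMSO wells without ATP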
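Measured by: calcium-sensitive Fluo-8 fluorescence / Test system: CHO parental line / Controls: ATP-challenged DMSO wells low, unchallenged DMSO wells high / Measure: % inhibition / Compound: single nominal dose of 5.6 µM per compound / Replicates: single well per compound, no replicates / Reagent: ATP as calcium-mobilizing challenge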
GPR7 antagonist: GPR7 receptor antagonists, primary screen, cell-based, fluorescence, single concentration; Neuropeptides B/W receptor type 1 (Homo sapiens), P48145; GPR7-expressing cells, fluorescence antagonist assay; inhibition, % at 4.4 µM; 290,000 tested, 1.1% active; in the data active = inhibition above about 16%, passing the limit was not always enough;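 note: cells stimulated with the agonist NPW; 0% = agonist with vehicle and 100% = vehicle without agonist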
zfTRPN1 agonist: zebrafish TRPN1 channel agonists, primary screen, cell-based, HEK293, calcium fluorescence | activation, % at 3 µM | AID 1424, 2008 | HEK293 zebrafish TRPN1-YFP, Fluo-8 calcium fluorescence; 100% = response to 87 µM carbachol | 220,000 tested, 0.18% active | transient receptor potential cation channel N1 (TRPN1/NompC), Danio rerio;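 active = activation above its plate's cutoff, the mean activation of test wells on that plate plus 3 SD, cut at about 19% in these data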;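 note: 0% = DMSO alone and 100% = 87 µM carbachol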
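Material – zebrafish TRPN1-YFP in HEK293 cells · Doses – 3 µM single point · Schedule – dye 1 h 37 °C plus 30 min RT · Signal – Fluo-8 calcium fluorescence, excitation 470-495 nm, emission 515-575 nm · Read-out – % activation versus carbachol response · Control set – carbachol high, DMSO low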
OX1R antag-1: OX1R (HCRTR1) antagonists, primary screen, fluorescence, CHO/OX1R cells, Fluo-8 calcium, orexin A. Orexin/Hypocretin receptor type 1 (Homo sapiens), O43613. inhibition, % at 5 µM. Fluo-8 calcium fluorescence. 330,000 tested, 0.43% active;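 active = inhibition above its plate's threshold, mean inhibition of all tested compounds on the plate plus 3 SD, cut at about 37% in these data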;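 note: 0% = orexin A challenge wells and 100% = SB-334867-A antagonist wells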
OX1R antag-2: antagonists of human orexin 1 receptor (OX1R); Orexin/Hypocretin receptor type 1 (Homo sapiens), O43613; inhibition, % at 6.6 µM; 330,000 tested, 1.8% active; OX1R-expressing cells, FRET antagonist read-out; in the data active = inhibition mostly above about 38%, no sharp cut-off; inactive = mostly below about 40%;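 note: 0% = agonist challenge alone and 100% = reference antagonist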
TRPML3 ag: human TRPML3 channel agonists, primary screen, cell-based, HEK293 TRPML3-YFP, Fluo-8 calcium fluorescence, 3 µM; 220,000 tested, 0.29% active; activation, % at 3 µM; AID 1448, 2008; 100% = the carbachol control signal; Mucolipin-3 (Homo sapiens), Q8TDD5;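 active = activation above its plate's cutoff, the mean activation of the plate's test wells plus 3 SD, cut at about 12% in these data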;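 note: 0% = DMSO only wells and 100% = carbachol wells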
Target sequence (Q8TDD5 whole entry, looked up): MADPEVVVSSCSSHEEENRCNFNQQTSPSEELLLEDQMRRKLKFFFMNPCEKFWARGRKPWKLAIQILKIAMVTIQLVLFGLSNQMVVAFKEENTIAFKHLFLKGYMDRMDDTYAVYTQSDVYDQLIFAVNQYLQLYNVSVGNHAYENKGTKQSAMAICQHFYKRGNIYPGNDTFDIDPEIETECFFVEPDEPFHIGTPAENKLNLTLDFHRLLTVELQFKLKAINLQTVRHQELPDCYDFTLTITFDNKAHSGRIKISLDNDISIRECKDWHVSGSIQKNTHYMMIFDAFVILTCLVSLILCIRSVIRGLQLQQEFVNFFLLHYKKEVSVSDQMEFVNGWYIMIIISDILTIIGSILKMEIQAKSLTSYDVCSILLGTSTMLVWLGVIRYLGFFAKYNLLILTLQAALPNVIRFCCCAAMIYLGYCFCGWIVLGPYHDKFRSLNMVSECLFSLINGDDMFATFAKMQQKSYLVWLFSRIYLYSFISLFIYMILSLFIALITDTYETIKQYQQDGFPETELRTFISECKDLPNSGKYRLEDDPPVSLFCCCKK
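Material: HEK293 cells stably carrying human TRPML3-YFP; compound dosing: single dose, 3 µM final nominal compound, 0.3% DMSO final; incubation: 1-h 37 °C dye load, 5-s basal, 120-s post-compound reads; technique: Fluo-8 intracellular calcium fluorescence, excitation 470-495 nm, emission 515-575 nm; read-out basis: percent activation from peak-to-basal fluorescence ratio, scaled between DMSO and carbachol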
The depositor's hits bear a star. Hits are enriched below; roughly 3.2% of the tested compounds scored in any of these assays.

Cc1ccc2nc(NC(=O)CCNS(=O)(=O)c3cccs3)sc2c1 was read as CHO parental Ca 2, GPR7 antagonist 0, zfTRPN1 agonist 0, OX1R antag-1 5, OX1R antag-2 20 and TRPML3 ag 0.
Screening O=C(OCN1C(=O)c2ccccc2C1=O)c1ccc(Cl)nc1 returned CHO parental Ca -4, GPR7 antagonist -4, OX1R antag-1 0 and OX1R antag-2 32.
CCn1c(=NC(=O)c2ccco2)sc2cccc(F)c21 was read as CHO parental Ca -17, GPR7 antagonist -7, zfTRPN1 agonist -1, OX1R antag-1 -4, OX1R antag-2 65* and TRPML3 ag -1.
`O=C(NCC1CCCN1S(=O)(=O)c1cccs1)c1cccc([N+](=O)[O-])c1` (centres undefined) gave CHO parental Ca -11, OX1R antag-1 -9 and OX1R antag-2 55*.
`CC(=O)NCCC(=O)Nc1ncc(S(=O)(=O)c2ccc([N+](=O)[O-])cc2)s1` gave CHO parental Ca -7, OX1R antag-1 -16 and OX1R antag-2 66*.
Screening CN(C)C(CNC(=O)c1ccc2c(c1)S(=O)(=O)c1ccccc1C2=O)c1ccco1 (centres undefined) returned CHO parental Ca -18, GPR7 antagonist -5, zfTRPN1 agonist 2, OX1R antag-1 -26, OX1R antag-2 74* and TRPML3 ag 0.
Screening CCN(Cc1ccccc1)C(=O)COc1cc(=O)n(CC)c2ccccc12 returned CHO parental Ca -12, GPR7 antagonist -2, zfTRPN1 agonist 0, OX1R antag-1 -11, OX1R antag-2 58* and TRPML3 ag 0.
For CC1(C)CC(=O)C=C(Nc2ccc(Cl)c(Br)c2)C1 the results were CHO parental Ca -17, GPR7 antagonist 0, OX1R antag-1 -30 and OX1R antag-2 18.
CCOC(=O)[C@@H]1[C@H]2COc3ccccc3[C@H]2N2C(=O)N(c3cccc(Cl)c3)C(=O)[C@]12C was read as CHO parental Ca -19, OX1R antag-1 -9 and OX1R antag-2 8.
For CCOC(=O)/C(=C/C=C1\Sc2cc(OCC)c(OCC)cc2N1CC)C(C)=O the results were CHO parental Ca 85*, GPR7 antagonist 23, zfTRPN1 agonist 46*, OX1R antag-1 108*, OX1R antag-2 26 and TRPML3 ag 30*.
COc1ccc(NS(=O)(=O)c2ccc3oc(=O)ccc3c2)cc1 was read as CHO parental Ca -2, GPR7 antagonist -7, OX1R antag-1 -10 and OX1R antag-2 11.
For N#C/C(=C\c1ccccn1)c1nc2ccccc2s1 the results were CHO parental Ca 45*, GPR7 antagonist 21*, zfTRPN1 agonist 26*, OX1R antag-1 57*, OX1R antag-2 12 and TRPML3 ag 8.
CN(C)S(=O)(=O)c1ccc2c(c1)/C(=C/c1cc3c([nH]1)CCCC3)C(=O)N2 was read as CHO parental Ca 36*, OX1R antag-1 29 and OX1R antag-2 -3.
O=C(Nc1ccc(C(=O)N2CCCCC2)cc1)Nc1cccc(Cl)c1 was read as CHO parental Ca -8, GPR7 antagonist 7, OX1R antag-1 -10 and OX1R antag-2 4.
Screening CN(C)CCCN1C(=O)c2cccc3cccc(c23)C1=O returned CHO parental Ca -9, GPR7 antagonist -16, OX1R antag-1 -12 and OX1R antag-2 56*.
For COc1ccc(N2CCN(S(=O)(=O)c3cn(C)cn3)CC2)cc1 the results were CHO parental Ca 5, GPR7 antagonist -7, OX1R antag-1 -17 and OX1R antag-2 13.
`CCCCN(CC)CCNC(=O)c1cc2c(C)nc3ccccc3c2o1` gave CHO parental Ca -10, GPR7 antagonist -1, zfTRPN1 agonist 1, OX1R antag-1 -10, OX1R antag-2 4 and TRPML3 ag 0.
`COc1ccc(CCNC(=O)COc2ccc(S(=O)(=O)NC(C)C)cc2Cl)cc1OC` gave CHO parental Ca -5, GPR7 antagonist -9, zfTRPN1 agonist 2, OX1R antag-1 16, OX1R antag-2 47* and TRPML3 ag 0.
`COc1ccc(OC)c(N(CC(=O)N2CCCC2)S(=O)(=O)c2ccc(C)cc2)c1` gave CHO parental Ca -6, GPR7 antagonist 1, OX1R antag-1 -19 and OX1R antag-2 10.
`CCOC(=O)/C(=C\c1cccc(O)c1)c1nc2sc(C)c(C)c2c(=O)[nH]1` gave CHO parental Ca -1, GPR7 antagonist 6, zfTRPN1 agonist 0, OX1R antag-1 6, OX1R antag-2 14 and TRPML3 ag 0.
For COCCn1c(SCC(=O)N2CCCc3ccccc32)nc2ccccc2c1=O the results were CHO parental Ca -9, GPR7 antagonist -8, zfTRPN1 agonist -1, OX1R antag-1 2, OX1R antag-2 53* and TRPML3 ag -1.
`COCCN(C(=O)c1cc(OC)c(OC)c(OC)c1)c1c(N)n(Cc2ccccc2)c(=O)[nH]c1=O` gave CHO parental Ca -9, GPR7 antagonist -18, zfTRPN1 agonist 0, OX1R antag-1 -15, OX1R antag-2 1 and TRPML3 ag 1.
For COc1ccc(-c2cc3c(=O)n(CC(=O)NCCCN4CCC(Cc5ccccc5)CC4)ncn3n2)cc1 the results were CHO parental Ca 40*, GPR7 antagonist 23, OX1R antag-1 15 and OX1R antag-2 18.
Screening COc1ccc(CN(C)S(=O)(=O)c2nnc(NC(=O)c3ccccc3OC)s2)cc1OC returned CHO parental Ca -30, GPR7 antagonist -2, OX1R antag-1 -38 and OX1R antag-2 49*.
For CNC(=O)CSc1nnc(NC(=O)C2CC(=O)N(c3ccccc3OC)C2)s1 (centres undefined) the results were CHO parental Ca -5, GPR7 antagonist -13, OX1R antag-1 0 and OX1R antag-2 18.
For CC(C)NS(=O)(=O)c1ccc(OCC(=O)Nc2ccc(F)cc2)cc1 the results were CHO parental Ca -3, GPR7 antagonist -13, zfTRPN1 agonist 0, OX1R antag-1 2, OX1R antag-2 22 and TRPML3 ag 1.
`O=C(N/N=C\c1c(O)ccc2ccccc12)c1cncc(Br)c1` gave CHO parental Ca 67*, GPR7 antagonist 29, OX1R antag-1 63* and OX1R antag-2 73*.

Compound activity (PubChem BioAssay)
